Experimental data: ChEMBL document CHEMBL1821613, “Synthesis and evaluation of 5-substituted 2'-deoxyuridine monophosphate analogues as inhibitors of flavin-dependent thymidylate synthase in Mycobacterium tuberculosis” (J Med Chem, 2011)

Experiments:
[1] = biological target: T1, Thymidylate synthase ThyA (Mycobacterium tuberculosis, UniProt P9WFR9); assay: Inhibition of Mycobacterium tuberculosis His-tagged ThyA-mediated dTMP synthesis expressed in BL21 (DE3) Escherichia coli RbCl cells after 30 mins by photometric assay
T1 sequence (P9WFR9 whole entry): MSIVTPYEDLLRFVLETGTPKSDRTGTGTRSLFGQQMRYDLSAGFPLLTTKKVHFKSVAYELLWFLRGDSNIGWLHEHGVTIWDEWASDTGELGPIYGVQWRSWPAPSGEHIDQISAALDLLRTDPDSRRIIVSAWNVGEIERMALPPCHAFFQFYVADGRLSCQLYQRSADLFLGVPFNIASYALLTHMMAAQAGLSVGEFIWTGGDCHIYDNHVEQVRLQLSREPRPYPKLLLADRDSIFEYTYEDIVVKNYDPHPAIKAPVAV

[2] = biological target: T2, Flavin-dependent thymidylate synthase (Mycobacterium tuberculosis) (UniProt P9WG57); assay: Inhibition of Mycobacterium tuberculosis ThyX-mediated dTMP synthesis using [5-3H]dUMP as substrate at 50 uM after 10 mins by liquid scintillation counting
T2 sequence (whole entry): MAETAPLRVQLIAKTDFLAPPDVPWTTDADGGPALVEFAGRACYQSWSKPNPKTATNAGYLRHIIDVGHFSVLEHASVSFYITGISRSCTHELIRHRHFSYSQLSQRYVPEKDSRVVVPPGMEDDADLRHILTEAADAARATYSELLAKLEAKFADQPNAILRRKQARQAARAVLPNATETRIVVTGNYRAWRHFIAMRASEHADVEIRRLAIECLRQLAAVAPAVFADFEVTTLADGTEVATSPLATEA
In short: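 Compounds tested at a single 50 μM dose on purified M. tuberculosis ThyX with 20 μM mTHF, 10 μM FAD, 500 μM NADPH. [5-3H]dUMP (13 Ci/mmol, stock 2 μM) added to start, 10 min at room temperature, TCA/dUMP stop, charcoal cleanup, tritiated water counted by scintillation; percent inhibition relative to control.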

[3] = biological target: T3, Flavin-dependent thymidylate synthase (Mycobacterium tuberculosis, UniProt P9WG57); assay: Inhibition of Mycobacterium tuberculosis ThyX-mediated dTMP synthesis using [5-3H]dUMP as substrate after 10 mins by liquid scintillation counting
T3 sequence (P9WG57 whole entry): T2 sequence (whole entry)
In short: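 Purified M. tuberculosis ThyX with 20 μM mTHF, 10 μM FAD and 500 μM NADPH; reaction started with [5-3H]dUMP (13 Ci/mmol, stock 2 μM), run 10 min at room temperature, stopped with TCA/dUMP. Unreacted substrate removed with activated charcoal (15 min on ice, then centrifugation); tritiated water in supernatant counted. IC50 from dose-response curves of percent activity versus control.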

SMILES	IC50 [1] [µM]	inhibition [2] [%]	IC50 [3] [µM]
CCCCCCCCCCC#Cc1cn([C@@H]2O[C@H](COP(=O)(O)O)[C@@H](O)[C@@H]2O)c(=O)[nH]c1=O	> 50	19	> 50
CCCCNC(=O)CCCCC#Cc1cn([C@H]2C[C@H](O)[C@@H](COP(=O)(O)O)O2)c(=O)[nH]c1=O	> 50	74.6	8.03
CCCCCCCS(=O)(=O)NCC#Cc1cn([C@H]2C[C@H](O)[C@@H](COP(=O)(O)O)O2)c(=O)[nH]c1=O	> 50	84.7	6.93
O=C(Cc1ccccc1)NCC#Cc1cn([C@H]2C[C@H](O)[C@@H](COP(=O)(O)O)O2)c(=O)[nH]c1=O	> 50	86.9	7.3
O=c1[nH]c(=O)n([C@H]2C[C@H](O)[C@@H](COP(=O)(O)O)O2)cc1F	0.57	95.1	0.29
CCCCNC(=O)CCCCC#Cc1cn([C@@H]2O[C@H](COP(=O)(O)O)[C@@H](O)[C@@H]2O)c(=O)[nH]c1=O	> 50	21	> 50
COc1cccc(-c2cn([C@H]3C[C@H](O)[C@@H](COP(=O)(O)O)O3)c(=O)[nH]c2=O)c1	> 50	16	> 50
CCCCCC(=O)NCC#Cc1cn([C@H]2C[C@H](O)[C@@H](COP(=O)(O)O)O2)c(=O)[nH]c1=O	> 50	89.9	8.61
CCCCCCCCCCC#Cc1cn([C@H]2C[C@H](O)[C@@H](COP(=O)(O)O)O2)c(=O)[nH]c1=O	> 50	82.6	27.8
O=c1[nH]c(=O)n([C@H]2C[C@H](O)[C@@H](COP(=O)(O)O)O2)cc1-c1ccc(F)cc1	> 50	74	10
CCCCCCNC(=O)NCC#Cc1cn([C@H]2C[C@H](O)[C@@H](COP(=O)(O)O)O2)c(=O)[nH]c1=O	> 50	90.9	4.84
CCCCCCCC(=O)NCC#Cc1cn([C@H]2C[C@H](O)[C@@H](COP(=O)(O)O)O2)c(=O)[nH]c1=O	> 50	92.8	0.91
CCCC(=O)NCC#Cc1cn([C@H]2C[C@H](O)[C@@H](COP(=O)(O)O)O2)c(=O)[nH]c1=O	> 50	72	26.2
N#C/C=C/c1cn([C@H]2C[C@H](O)[C@@H](COP(=O)(O)O)O2)c(=O)[nH]c1=O	> 50	81.3	7.4
